Laboratory results: ChEMBL document CHEMBL1138358, “Synthesis and in vivo antitumor evaluation of 2-methoxyestradiol 3-phosphate, 17-phosphate, and 3,17-diphosphate” (J Med Chem, 2007)

Key:
[1] = Drug level in Sprague-Dawley rat plasma at 1 mg/kg, iv after 120 mins; assay type: ADME, organism-based; parameters: dose 1 mg/kg, route intravenous
Summary of the method: (§1)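 Jugular-cannulated Sprague–Dawley rats were fasted overnight and given a single tail-vein dose in 45% (w/v) hydroxypropyl-β-cyclodextrin in water (0.5 mg/mL, 2 mL/kg). K-EDTA blood was drawn via the cannula and the plasma was frozen below −20 °C. Plasma was acidified with formic acid and analysed by negative-ion ESI LC-MS/MS (MRM). Standard curves were spiked into rat plasma.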

[2] = tested on: Plasma; experiment: Drug level in Sprague-Dawley rat plasma at 1 mg/kg, iv assessed as 2-methoxyestradiol level after 30 mins; assay type: ADME, organism-based; parameters: dose 1 mg/kg, route intravenous; conditions: in vivo, 0.5 h; summary of the method: as §1
[3] = tested on: Plasma; experiment: Drug level in Sprague-Dawley rat plasma at 1 mg/kg, iv assessed as 2-methoxyestradiol level after 60 mins; assay type: ADME, organism-based; parameters: dose 1 mg/kg, route intravenous; conditions: in vivo, 1 h; summary of the method: as §1
[4] = Drug level in Sprague-Dawley rat plasma at 1 mg/kg, iv after 15 mins; assay type: ADME, organism-based; parameters: dose 1 mg/kg, route intravenous; summary of the method: as §1
[5] = Drug level in Sprague-Dawley rat plasma at 1 mg/kg, iv after 30 mins; assay type: ADME, organism-based; parameters: dose 1 mg/kg, route intravenous; summary of the method: as §1
[6] = tested on: Lewis lung carcinoma cell line; experiment: Antitumor activity against LLC cells inoculated in C57BL/6J mouse assessed as lung weight at 200 mg/kg, ip qd for 12 days; assay type: functional; conditions: route intraperitoneal
Summary of the method: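 LLC cells in exponential growth were harvested by brief trypsinization (0.25% trypsin, 0.02% EDTA, 1 min, 37 °C), washed and resuspended at 5 × 10⁵ cells/mL in Ca²⁺/Mg²⁺-free PBS. Mice were housed under SPF conditions, with 10 per group. From day 3 after tumor cell injection, compound was given ip daily for 12 days. On day 15, mean lung weight was corrected for non-tumor-bearing lung weight. T/C = (A − C)/(B − C) versus vehicle (0.1 mL).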

[7] = tested on: Plasma; experiment: Drug level in Sprague-Dawley rat plasma at 1 mg/kg, iv assessed as 2-methoxyestrone level after 5 mins; assay type: ADME, organism-based; parameters: dose 1 mg/kg, route intravenous; conditions: in vivo; summary of the method: as §1
[8] = tested on: SN12C; experiment: Cytotoxicity against human SN12C cells; assay type: functional
[9] = tested on: MDA-MB-435; experiment: Cytotoxicity against human MDA-MB-435 cells; assay type: functional
[10] = tested on: Plasma; experiment: Drug level in Sprague-Dawley rat plasma at 1 mg/kg, iv assessed as 2-methoxyestradiol level after 15 mins; assay type: ADME, organism-based; parameters: dose 1 mg/kg, route intravenous; conditions: in vivo, 0.25 h; summary of the method: as §1
[11] = tested on: Plasma; experiment: Drug level in Sprague-Dawley rat plasma at 1 mg/kg, iv assessed as 2-methoxyestradiol level after 120 mins; assay type: ADME, organism-based; parameters: dose 1 mg/kg, route intravenous; conditions: in vivo, 2 h; summary of the method: as §1
[12] = tested on: Plasma; experiment: Drug level in Sprague-Dawley rat plasma at 1 mg/kg, iv assessed as 2-methoxyestrone level after 15 mins; assay type: ADME, organism-based; parameters: dose 1 mg/kg, route intravenous; conditions: in vivo, 0.25 h; summary of the method: as §1
[13] = tested on: Plasma; experiment: Drug level in Sprague-Dawley rat plasma at 1 mg/kg, iv assessed as 2-methoxyestradiol level after 5 mins; assay type: ADME, organism-based; parameters: dose 1 mg/kg, route intravenous; conditions: in vivo; summary of the method: as §1
[14] = Drug level in Sprague-Dawley rat plasma at 1 mg/kg, iv after 5 mins; assay type: ADME, organism-based; parameters: dose 1 mg/kg, route intravenous; summary of the method: as §1
[15] = tested on: Plasma; experiment: Drug level in Sprague-Dawley rat plasma at 1 mg/kg, iv assessed as 2-methoxyestrone level after 60 mins; assay type: ADME, organism-based; parameters: dose 1 mg/kg, route intravenous; conditions: in vivo, 1 h; summary of the method: as §1
[16] = tested on: Plasma; experiment: Drug level in Sprague-Dawley rat plasma at 1 mg/kg, iv assessed as 2-methoxyestrone level after 120 mins; assay type: ADME, organism-based; parameters: dose 1 mg/kg, route intravenous; conditions: in vivo, 2 h; summary of the method: as §1
[17] = tested on: Plasma; experiment: Drug level in Sprague-Dawley rat plasma at 1 mg/kg, iv assessed as 2-methoxyestrone level after 30 mins; assay type: ADME, organism-based; parameters: dose 1 mg/kg, route intravenous; conditions: in vivo, 0.5 h; summary of the method: as §1
[18] = tested on: HCT-116; experiment: Cytotoxicity against human HCT116 cells; assay type: functional
[19] = Drug level in Sprague-Dawley rat plasma at 1 mg/kg, iv after 60 mins; assay type: ADME, organism-based; parameters: dose 1 mg/kg, route intravenous; summary of the method: as §1
[20] = tested on: UACC-62; experiment: Cytotoxicity against human UACC62 cells; assay type: functional
[21] = tested on: OVCAR-3; experiment: Cytotoxicity against human OVCAR-3 cells; assay type: functional
[22] = tested on: HOP-62; experiment: Cytotoxicity against human HOP62 cells; assay type: functional
[23] = tested on: SF-539; experiment: Cytotoxicity against human SF539 cells; assay type: functional
[24] = tested on: DU-145; experiment: Cytotoxicity against human DU145 cells; assay type: functional
[25] = tested on: Lewis lung carcinoma cell line; experiment: Antitumor activity against LLC cells inoculated in C57BL/6J mouse assessed as lung weight at 100 mg/kg, ip qd for 12 days; assay type: functional; conditions: route intraperitoneal
Summary of the method: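 LLC cells in exponential growth were harvested by brief trypsinization (1 min, 37 °C), washed, and resuspended at 5 × 10⁵ cells/mL in Ca²⁺/Mg²⁺-free PBS before injection into SPF-housed mice. From day 3 after injection, groups of 10 mice were dosed ip daily for 12 days. On day 15, mean lung weight was corrected for non-tumor-bearing lung weight. T/C = (A − C)/(B − C).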

concentration at 2 h [1] [ng/mL] | Cp [2] [ng/mL] | Cp [3] [ng/mL] | concentration at 0.25 h [4] [ng/mL] | concentration at 0.5 h [5] [ng/mL] | Cp [7] [ng/mL] | Cp [10] [ng/mL] | Cp [12] [ng/mL] | Cp [13] [ng/mL] | concentration at 5 min [14] [ng/mL] | Cp [15] [ng/mL] | SMILES | GI50 [8] [µM] | GI50 [9] [µM] | Cp [11] [ng/mL] | GI50 [18] [µM] | GI50 [20] [µM] | GI50 [21] [µM] | GI50 [22] [µM] | GI50 [23] [µM] | GI50 [24] [µM] | also measured
6.9 | 9.2 | 5 | 351 | 138 | 5 | 15 | 5 | 34.1 | 1320 | 5 | COc1cc2c(cc1O)CC[C@@H]1[C@@H]2CC[C@]2(C)[C@@H](OP(=O)(O)O)CC[C@@H]12 | > 100 | 20 | 5 | 87.1 | 38 |  |  | 75.9 |  | Cp [16]: 5 ng/mL; Cp [17]: 5 ng/mL; concentration at 1 h [19]: 21.2 ng/mL
 |  |  |  |  |  |  |  |  |  |  | CCOP(=O)(OCC)Oc1cc2c(cc1OC)[C@H]1CC[C@]3(C)[C@@H](OP(=O)(OCC)OCC)CC[C@H]3[C@@H]1CC2 | 16.6 | 56.2 |  | 20.4 | 11.5 | 55 | 21.9 | 19.5 | 13.8 | 
 |  |  |  |  |  |  |  |  |  |  | CCOP(=O)(OCC)O[C@H]1CC[C@H]2[C@@H]3CCc4cc(O)c(OC)cc4[C@H]3CC[C@]12C | 17.4 | 13.2 |  | 19 | 14.4 | 15.1 |  | 19.5 |  | 
 |  |  |  |  |  |  |  |  |  |  | COc1cc2c(cc1O)CC[C@@H]1[C@@H]2CC[C@]2(C)C(=O)CC[C@@H]12 |  |  | 5 |  |  |  |  |  |  | 
 |  |  |  |  |  |  |  |  |  |  | COc1cc2c(cc1OP(=O)(O)O)CC[C@@H]1[C@@H]2CC[C@]2(C)[C@@H](OP(=O)(O)O)CC[C@@H]12 | > 100 | > 100 |  | > 100 | > 100 | > 100 | > 100 |  | > 100 | 
< 1 | 22.3 | 5.3 | 31.3 | 7.1 | 16.3 | 57.3 | 12.7 | 153.4 | 366 | 2.7 | COc1cc2c(cc1OP(=O)([O-])O)CC[C@@H]1[C@@H]2CC[C@]2(C)[C@@H](O)CC[C@@H]12.[Na+] | 1.31 | 0.11 | 5 | 1.45 | 1.32 | 0.34 | 0.69 | 0.66 | 2.95 | Activity [6]: 0.23 g; Cp [16]: 5 ng/mL; Cp [17]: 8.8 ng/mL; concentration at 1 h [19]: 1.2 ng/mL; Activity [25]: 0.44 g

SMILES | concentration at 2 h [1] [ng/mL] | Cp [2] [ng/mL] | Cp [3] [ng/mL] | concentration at 0.25 h [4] [ng/mL] | concentration at 0.5 h [5] [ng/mL] | Cp [7] [ng/mL] | Cp [10] [ng/mL] | Cp [12] [ng/mL] | Cp [13] [ng/mL] | concentration at 5 min [14] [ng/mL] | Cp [15] [ng/mL] | GI50 [8] [µM] | GI50 [9] [µM] | Cp [11] [ng/mL] | GI50 [18] [µM] | GI50 [20] [µM] | GI50 [21] [µM] | GI50 [22] [µM] | GI50 [23] [µM] | GI50 [24] [µM] | also measured
COc1cc2c(cc1O)CC[C@@H]1[C@@H]2CC[C@]2(C)[C@@H](O)CC[C@@H]12 [2-METHOXYESTRADIOL] | 5 | 44.7 | 11.3 | 168 | 44.7 | 6.3 | 168 | 5 | 764 | 764 | 5 | 0.95 | 0.08 | 5 | 0.47 | 0.36 | 0.21 | 0.7 | 0.32 | 1.8 | Activity [6]: 0.44 g; Cp [16]: 5 ng/mL; Cp [17]: 5.4 ng/mL; concentration at 1 h [19]: 11.3 ng/mL
